Experimental data: article PMC2582604 (Nucleic Acids Research, 2008)
Blank lines part the entries; values can stand above or below the substance they belong to.

How the values were obtained:
HeLa pLuc705 cells [1] = test: Energy dependence of uptake; type: cell-based; details: 1 µM conjugate, 30 min pre-incubation, 1 h incubation, luciferase read-out
Summary of the method: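 Cells pre-incubated 30 min in OptiMEM at either 37°C or 4°C. Conjugate was then added at 1 μM final and incubation continued 1 h. Read-out was luciferase in lysates, normalised to BCA protein, as in the splicing redirection assay.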

Serum stability assay = type: in vitro ADME, mouse; details: 37°C
Summary of the method: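 Conjugate (20 μM) incubated at 37°C in PBS with 20% mouse serum (from clotted blood of female Balb/c mice, cleared by 3 × 30 min centrifugation at 4°C). Aliquots at 0, 15, 30, 60 and 120 min were quenched in 10% dichloroacetic acid in H2O/CH3CN (50/50) and held at –20°C. Supernatant after protein pelleting was analysed by MALDI-TOF MS; cleavage sites were assigned from fragment masses, semi-quantitatively.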

HeLa pLuc705 cells [2] = test: Endocytosis inhibitor study, luciferase read-out; type: cell-based; details: 1 μM conjugate
Summary of the method: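 HeLa pLuc705 cells pre-incubated 30 min in OptiMEM at 37°C with inhibitor: chlorpromazine 30 μM or K+ depletion (clathrin), nystatin 50 μM or filipin-III 5 μg ml–1 (caveolae), methyl-β-cyclodextrin 2.5 mM or EIPA 1 mM (macropinocytosis). Inhibitor levels and timings were set to spare protein synthesis. Conjugate then added to 1 μM final for 30 min. Luciferase read as in the splicing assay.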

HeLa pLuc705 cells [3] = test: HeLa pLuc705 splicing redirection, luciferase upregulation; type: cell-based
Summary of the method: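 HeLa pLuc705 cells were seeded at 1.75 × 10^5/well and grown overnight. Test compound was added for 4 h in OptiMEM without transfection agent, then diluted with DMEM/10% FBS for a further 20 h. Cells were washed in ice-cold PBS and lysed. Luminescence was normalised to BCA protein (550 nm) and expressed as RLU/µg protein or fold over background. Triplicates averaged.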

[4] = system: aberrant β-globin intron 705 site in HeLa pLuc705 cells; test: HeLa pLuc705 splicing redirection, RT-PCR analysis; type: cell-based; details: RT-PCR assay
Summary of the method: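 HeLa pLuc705 cells were treated with increasing conjugate concentrations as in the luciferase assay (4 h OptiMEM, then 20 h with added serum medium). Total RNA was extracted from the leftover lysate after luciferase and protein measurement. RT-PCR products were separated on 2% agarose and gels scanned to quantify aberrant versus correctly spliced RNA. EC50 of splicing redirection was taken from the dose series.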

[5] = system: dystrophin pre-mRNA exon 23 in mdx myoblasts; test: Exon skipping after electroporation into mdx myoblasts; type: cell-based, mouse; details: 0.5 nmol electroporated into mdx myoblasts, 24 h, nested RT-PCR
Summary of the method: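 H2K mdx myoblasts (undifferentiated) were grown 2 days at 33°C, 10% CO2, in 20% FBS/DMEM with interferon γ, then trypsinised. 1.5 × 10^6 cells/100 µl Nucleofector Solution V were pulsed with 0.5 nmol PNA, conjugate or sense control PNA (program T-020). Cells rested 10 min at room temperature in OptiMEM, then cultured 24 h on gelatin at 33°C. Total RNA underwent one-step RT-PCR then nested PCR; 2% agarose gel.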

Substance: (R-Ahx-R)3IHILFQNdRRMKWHKBC [Pip2b–PNA705]
uptake mechanism from splicing redirection activity at 37°C and 4°C (HeLa pLuc705 cells [1]): energy-dependent uptake mechanism | stability to serum proteolysis (Serum stability assay; 20 μM conjugate, PBS with 20% mouse serum, 1 h, MALDI-TOF MS): predominantly stable for 1 h | effect of EIPA on luciferase expression (HeLa pLuc705 cells [2]; EIPA 1 mM (macropinocytosis)): no effect | inhibitory effect of fillipin-III on luciferase expression (HeLa pLuc705 cells [2]; fillipin-III 5 μg ml–1 (caveolae)): 36% | effect of methyl-β-cyclodextrin on luciferase expression (HeLa pLuc705 cells [2]; methyl-β-cyclodextrin 2.5 mM (macropinocytosis)): increased luciferase expression | inhibitory effect of nystatin on luciferase expression (HeLa pLuc705 cells [2]; nystatin 50 μM (caveolae)): 12% | activity compared to RXR4–PNA705 (HeLa pLuc705 cells [3]; HeLa pLuc705, absence of transfection or permeabilization agent): 3- to 4 fold

Substance: (R-Ahx-R)3IdKILFQNdRRMKWHKBC [Pip2a–PNA705]
uptake mechanism from splicing redirection activity at 37°C and 4°C (HeLa pLuc705 cells [1]): energy-dependent uptake mechanism

EC50 improvement relative to R6Pen–PNA [4]: about 2 fold
Substance: (RXR)3-IKILFQN-R|RMKWKKC [Pip1–PNA705]
uptake mechanism from splicing redirection activity at 37°C and 4°C (HeLa pLuc705 cells [1]): energy-dependent uptake mechanism | time to full cleavage in 20% mouse serum (Serum stability assay; 20 μM conjugate, PBS with 20% mouse serum, MALDI-TOF MS): ≤ 1 h | major serum proteolytic cleavage site (Serum stability assay; 20% mouse serum, fragment masses by MALDI-TOF MS): between amino acids R17 and R18 | fold increase in luminescence compared to R6Pen–PNA705 (HeLa pLuc705 cells [3]; at similar concentrations, HeLa pLuc705 luciferase assay): two to three times

Substance: sense control PNA: sense 20-mer PNA control sequence AGGTAAGCCGAGGTTTGGCC (all peptide nucleic acid (PNA))
exon skipping after electroporation [5]: no exon skipping
